Measurements reported in PMC4783179 (The Journal of comparative neurology, 2015).
Like-named read-outs stand apart in the source and are kept apart here. Marks after values point to notes of the source that are not given here.

Columns and labels:
5-HT1A receptors [1] = molecular target: T1, 5-HT1A receptors (Mus musculus, UniProt Q64264); assay: In vitro autoradiography of 18F-Mefway, mouse brain slices; format: binding
T1 sequence (Q64264 1-421): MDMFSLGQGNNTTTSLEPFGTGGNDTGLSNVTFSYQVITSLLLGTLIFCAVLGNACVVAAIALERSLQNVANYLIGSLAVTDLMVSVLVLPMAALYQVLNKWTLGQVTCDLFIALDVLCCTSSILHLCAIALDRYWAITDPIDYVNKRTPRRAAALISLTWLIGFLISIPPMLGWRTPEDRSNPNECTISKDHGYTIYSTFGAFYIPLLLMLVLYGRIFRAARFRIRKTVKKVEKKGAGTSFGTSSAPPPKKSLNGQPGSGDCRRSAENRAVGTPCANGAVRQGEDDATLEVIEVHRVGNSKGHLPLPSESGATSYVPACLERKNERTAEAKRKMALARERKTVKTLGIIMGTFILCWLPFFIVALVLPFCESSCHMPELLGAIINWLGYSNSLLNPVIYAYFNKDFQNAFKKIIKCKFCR
Method in brief: (§1)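 Horizontal 10 µm slices covering hippocampus, frontal cortex, dorsal raphe and cerebellum. Sources: frozen brains of male BALB/c mice (25 g) or male Sprague-Dawley rats (250–300 g). Preincubated in 50 mM Tris-HCl pH 7.4 for 10 min at room temperature, then 37–185 kBq/mL tracer at 37 °C for 1 h. […] Washed, then phosphor screen for 24 h. Regional DLU/mm² expressed as ratios to cerebellum as reference.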

D2 subtype = D2 subtype (Homo sapiens, UniProt P14416); assay: NIMH PDSP binding affinity, human cloned receptor; settings: read-out: Affinity, D2 subtype
D2 subtype, sequence (P14416 whole entry): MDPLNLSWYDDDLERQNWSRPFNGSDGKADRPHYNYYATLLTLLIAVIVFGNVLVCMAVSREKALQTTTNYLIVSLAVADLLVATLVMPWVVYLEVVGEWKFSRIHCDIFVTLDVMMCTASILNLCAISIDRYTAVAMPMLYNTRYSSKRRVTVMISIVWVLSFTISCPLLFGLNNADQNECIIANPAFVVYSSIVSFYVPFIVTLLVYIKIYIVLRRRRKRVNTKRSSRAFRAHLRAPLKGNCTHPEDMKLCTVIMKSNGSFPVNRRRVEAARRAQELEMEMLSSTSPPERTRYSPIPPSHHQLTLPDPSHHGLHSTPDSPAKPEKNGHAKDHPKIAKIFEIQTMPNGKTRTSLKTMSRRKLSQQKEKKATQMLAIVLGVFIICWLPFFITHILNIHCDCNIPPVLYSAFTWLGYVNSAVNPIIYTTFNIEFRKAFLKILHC

[2] = rhesus monkey; ref Wooten et al., 2013; cited from earlier work
[3] = tested on: all other human-cloned receptor subtypes tested; assay: NIMH PDSP screening of the remaining panel; format: binding
5-HT1A receptors [4] = molecular target: T2, 5-HT1A receptors (Homo sapiens, UniProt P08908); settings: ref Hillmer et al., 2014, cited from earlier work; for HP/CB PET ratio / Brain Uptake: human; for HP/CB PET ratio: 90 mins post-injection; for Brain Uptake: initial, 1–2 min post-injection
T2 sequence (P08908 1-422): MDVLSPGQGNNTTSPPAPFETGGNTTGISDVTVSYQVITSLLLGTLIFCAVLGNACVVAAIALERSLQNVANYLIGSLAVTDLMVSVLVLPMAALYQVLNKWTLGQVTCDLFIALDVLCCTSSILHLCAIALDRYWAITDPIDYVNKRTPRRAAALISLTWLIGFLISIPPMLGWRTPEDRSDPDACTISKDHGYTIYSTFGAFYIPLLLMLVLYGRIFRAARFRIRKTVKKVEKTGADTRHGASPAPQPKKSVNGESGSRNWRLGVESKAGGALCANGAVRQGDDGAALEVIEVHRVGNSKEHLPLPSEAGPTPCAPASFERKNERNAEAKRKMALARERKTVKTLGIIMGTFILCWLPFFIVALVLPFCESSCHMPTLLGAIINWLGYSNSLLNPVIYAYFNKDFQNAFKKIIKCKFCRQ

[5] = tested on: serotonin 5-HT1A receptor; format: binding, human; settings: [5-HT1A affinity/other receptor affinity]×100; 5-HT1A 0.6 or 2.2 nM for WAY-100635, 0.9 nM for Mefway
[6] = molecular target: serotonin 5-HT1A receptor (Homo sapiens, UniProt P08908); format: binding; settings: human cloned receptor, PDSP
[7] = molecular target: serotonin 5-HT1A receptors; settings: rat brain homogenates labeled with 3H-WAY 100635; ref Saigal et al., 2013; cited from earlier work
5-HT1A receptors [8] = molecular target: T3, 5-HT1A receptors (Rattus norvegicus, UniProt P19327); assay: In vitro autoradiography of 18F-Mefway, rat brain slices; format: binding
T3 sequence (P19327 1-422): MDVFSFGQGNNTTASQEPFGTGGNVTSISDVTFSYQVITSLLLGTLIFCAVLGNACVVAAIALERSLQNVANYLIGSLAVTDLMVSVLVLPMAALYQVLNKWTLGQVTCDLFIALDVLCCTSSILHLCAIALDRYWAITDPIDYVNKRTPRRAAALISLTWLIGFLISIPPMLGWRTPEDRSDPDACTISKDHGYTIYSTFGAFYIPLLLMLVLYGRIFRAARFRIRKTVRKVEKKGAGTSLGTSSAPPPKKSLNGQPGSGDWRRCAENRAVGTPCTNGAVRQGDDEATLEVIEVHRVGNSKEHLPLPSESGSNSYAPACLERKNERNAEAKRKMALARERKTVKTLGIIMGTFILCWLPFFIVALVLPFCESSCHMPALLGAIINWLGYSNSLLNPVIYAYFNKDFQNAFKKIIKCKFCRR
Method in brief: as §1

[9] = molecular target: multidrug resistance 1 protein (MDR1; P-glycoprotein) (Homo sapiens, UniProt P08183); assay: Multidrug resistance; format: biochemical; settings: read-out: IC50 as potential substrate of MDR1 (P-glycoprotein)
[10] = human plasma; ref Hillmer et al., 2014; cited from earlier work
dopamine D4 = dopamine D4 (Homo sapiens, UniProt P21917); assay: NIMH PDSP binding affinity, human cloned receptor
dopamine D4, sequence (P21917 whole entry): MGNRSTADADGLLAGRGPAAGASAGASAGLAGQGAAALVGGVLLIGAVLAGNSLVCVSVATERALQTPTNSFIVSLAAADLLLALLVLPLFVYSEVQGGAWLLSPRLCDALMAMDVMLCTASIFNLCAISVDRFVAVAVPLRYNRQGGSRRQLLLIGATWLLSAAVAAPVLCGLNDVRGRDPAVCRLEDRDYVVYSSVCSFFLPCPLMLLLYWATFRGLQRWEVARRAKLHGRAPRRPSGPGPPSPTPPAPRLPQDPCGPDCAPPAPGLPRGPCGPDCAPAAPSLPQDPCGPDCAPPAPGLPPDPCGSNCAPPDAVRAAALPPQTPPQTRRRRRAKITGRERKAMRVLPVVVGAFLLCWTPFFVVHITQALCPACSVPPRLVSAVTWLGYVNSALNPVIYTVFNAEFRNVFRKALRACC

D5 = D5 (Homo sapiens, UniProt P21918); assay: NIMH PDSP binding affinity, human cloned receptor; settings: D1-like receptors
D5, sequence (P21918 whole entry): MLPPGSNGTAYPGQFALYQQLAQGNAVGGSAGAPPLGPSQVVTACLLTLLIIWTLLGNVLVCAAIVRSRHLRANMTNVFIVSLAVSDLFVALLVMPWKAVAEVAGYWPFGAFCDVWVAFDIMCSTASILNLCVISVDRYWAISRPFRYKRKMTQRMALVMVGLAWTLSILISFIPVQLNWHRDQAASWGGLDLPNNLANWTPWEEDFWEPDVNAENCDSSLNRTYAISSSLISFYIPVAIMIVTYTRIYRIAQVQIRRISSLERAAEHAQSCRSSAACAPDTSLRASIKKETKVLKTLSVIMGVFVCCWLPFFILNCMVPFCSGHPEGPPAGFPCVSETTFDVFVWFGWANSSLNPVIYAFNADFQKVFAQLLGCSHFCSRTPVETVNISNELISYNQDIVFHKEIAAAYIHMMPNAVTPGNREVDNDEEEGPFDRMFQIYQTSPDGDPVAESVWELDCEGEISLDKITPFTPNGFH

5-HT1A receptors [11] = settings: cited from earlier work
5-HT2B = 5-HT2B (Homo sapiens, UniProt P41595); assay: NIMH PDSP binding affinity, human cloned receptor
5-HT2B, sequence (P41595 whole entry): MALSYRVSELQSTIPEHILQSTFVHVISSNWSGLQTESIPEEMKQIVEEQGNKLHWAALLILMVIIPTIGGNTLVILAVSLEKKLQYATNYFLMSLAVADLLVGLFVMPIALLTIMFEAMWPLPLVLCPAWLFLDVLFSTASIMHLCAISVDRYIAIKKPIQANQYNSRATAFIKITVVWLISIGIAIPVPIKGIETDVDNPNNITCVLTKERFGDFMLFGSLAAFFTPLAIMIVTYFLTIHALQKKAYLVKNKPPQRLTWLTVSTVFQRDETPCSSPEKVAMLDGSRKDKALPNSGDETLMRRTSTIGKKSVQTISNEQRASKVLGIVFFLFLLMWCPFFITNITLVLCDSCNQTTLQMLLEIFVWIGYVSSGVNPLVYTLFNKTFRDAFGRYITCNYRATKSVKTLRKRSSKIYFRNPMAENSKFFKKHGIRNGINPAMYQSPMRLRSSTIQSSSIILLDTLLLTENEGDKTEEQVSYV

D1 = D1 (Homo sapiens, UniProt P21728); assay: NIMH PDSP binding affinity, human cloned receptor; settings: D1-like receptors
D1, sequence (P21728 whole entry): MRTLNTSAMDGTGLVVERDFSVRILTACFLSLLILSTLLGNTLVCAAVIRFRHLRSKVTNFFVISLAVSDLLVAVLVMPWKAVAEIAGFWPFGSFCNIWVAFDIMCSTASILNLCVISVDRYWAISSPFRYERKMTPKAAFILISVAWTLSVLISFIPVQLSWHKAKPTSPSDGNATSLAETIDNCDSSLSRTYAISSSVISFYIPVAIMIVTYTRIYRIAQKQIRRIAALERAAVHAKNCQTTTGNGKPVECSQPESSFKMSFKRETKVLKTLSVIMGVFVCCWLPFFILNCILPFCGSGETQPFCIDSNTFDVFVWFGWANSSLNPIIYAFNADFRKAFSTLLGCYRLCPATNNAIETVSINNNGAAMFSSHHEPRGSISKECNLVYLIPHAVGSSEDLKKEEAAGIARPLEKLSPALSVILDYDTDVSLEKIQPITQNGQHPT

[12] = [5-HT1A affinity/other receptor affinity]×100, 5-HT1A 0.6 or 2.2 nM for WAY-100635, 0.9 nM for Mefway

COc1ccccc1N1CCN(CCN(C(=O)C2CCC(CF)CC2)c2ccccn2)CC1 (stereo not drawn) [Mefway]
Binding displaced in hippocampus and cortex (5-HT1A receptors [1]; in the presence of 10 μM of WAY-100635, mouse (all the species)): > 95%
Ratio in cortical regions, autoradiography (5-HT1A receptors [1]; mice): > 10
Ratio of hippocampus to cerebellum, autoradiography (5-HT1A receptors [1]; mice, brain slices incubated for one hr): 25
Ratio of raphe to cerebellum, autoradiography (5-HT1A receptors [1]; mice, horizontal sections): 22
Ki (D2 subtype): 188 nM
Free Fraction in plasma [2]: 15% ^j
Affinity, other adrenergic receptor subtypes ([3]; adrenergic subtypes other than α1A and α1D): poor affinities
Affinity, all other receptor subtypes tested in section 2.3 ([3]; at 10 μM concentration, significant = > 50% inhibition): did not exhibit significant affinity
Affinity, other serotonin receptor subtypes ([3]; serotonin subtypes other than 5-HT1A, 5-HT7, 5-HT2B): did not show significant affinities
Adverse or pharmacologic effects in human subjects (5-HT1A receptors [4]; approximately 185 MBq bolus, 6 subjects): no adverse or clinically detectable pharmacologic effects
Binding potential HP, BPND (5-HT1A receptors [4]; human hippocampus): 2.7 ^i
HP/CB PET ratio (5-HT1A receptors [4]): 4 ^i
HP/CB PET ratio (5-HT1A receptors [4]; listed as 18F-Mefway): 4
Brain Uptake (5-HT1A receptors [4]): 0.002 ^e %ID/cc
Brain Uptake (5-HT1A receptors [4]; listed as 18F-Mefway): 0.002 %ID/cc
% human 5HT1A Selectivity, 5-HT1A [5]: 100%
Binding affinity, Ki, 5-HT1A [6]: subnanomolar affinity
Ki ([6]; read-out: Binding affinity, Ki, 5-HT1A): 0.9 nM
Binding affinity, Ki, 5-HT1A, rat brain homogenates [7]: subnanomolar affinity
Binding displaced in hippocampus and cortex (5-HT1A receptors [8]; in the presence of 10 μM of WAY-100635, rat (all the species)): > 95%
Ratio in cortical regions, autoradiography (5-HT1A receptors [8]; rats): > 10
Ratio of hippocampus to cerebellum, autoradiography (5-HT1A receptors [8]; rats, brain slices incubated for one hr): 30
Ratio of raphe to cerebellum, autoradiography (5-HT1A receptors [8]; rats, horizontal sections): 23
IC50 [9]: > 30000 nM
Free Fraction in plasma [10]: 5% ^j
% human 5HT1A Selectivity, D4 (dopamine D4; [12]): 0.71%
Ki (dopamine D4; read-out: Binding affinity, Ki, D4, human cloned receptor, PDSP): 126 nM
Affinity, D5 subtype (D5): very poor affinities
Raphe ratio with respect to cerebellum (5-HT1A receptors [11]; monkey, higher resolution P4 scanner, ref Wooten et al., 2011b): greater than 3
HP/CB PET ratio (5-HT1A receptors [11]; monkey, 90 mins post-injection, ref Saigal et al., 2006, Wooten et al., 2011b): 10 ^f
Raphe BPND (5-HT1A receptors [11]; monkey, ref Wooten et al., 2011b): greater than 3
Raphe ratio with respect to cerebellum (5-HT1A receptors [11]; monkeys, EXACT HR+ PET scanner, ref Saigal et al., 2006): approximately 2
Raphe to cerebellum ratio (5-HT1A receptors [11]; monkeys, scanner not stated (abstract)): approximately 3
% human 5HT1A Selectivity, 5-HT2B (5-HT2B; [12]): 0.35%
Ki (5-HT2B; read-out: Binding affinity, Ki, 5-HT2B, human cloned receptor, PDSP): 260 nM
Affinity, D1 subtype (D1): very poor affinities
